pIC50: −log10 of the molar value.

Experiment [1] concerns HeLa. Kind of experiment: Induction of apoptosis in human HeLa cells assessed as late apoptotic cells at 2.5 uM after 24 hrs by Annexin-V-FITC/propidium iodide staining based flow cytometry (reference value: 1.72%). The experiment is classed as functional. The method, boiled down: (§1)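 HeLa seeded at 2 × 10⁵ cells/well. Dose series was 0, 1.25, 2.5, 5 and 10 μM for 24 h; time course was 5 μM for 12, 24, 36 or 48 h. Trypsinized and washed in ice-cold PBS, then stained in binding buffer with Annexin V-FITC and PI for 10 min in the dark. Flow cytometry scored early (Annexin⁺/PI⁻) and late (Annexin⁺/PI⁺) apoptotic cells.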
A general note: In flow cytometry, cells or beads pass a laser one at a time.

The test system of experiment [2] is HeLa. As to the kind of experiment: Disruption of mitochondrial membrane potential in human HeLa cells assessed as collapse of the mitochondrial membrane potential at 1.25 uM after 12 hrs by JC1 staining based flow cytometry (reference value: 0.768%). The experiment is classed as functional.
The subject of experiment [3] is HeLa. Kind of experiment: Induction of apoptosis in human HeLa cells assessed as late apoptotic cells at 5 uM after 12 hrs by Annexin-V-FITC/propidium iodide staining based flow cytometry (reference value: 2.57%). In kind it is functional. The method, boiled down:
as §1

Experiment [4] concerns HeLa. As to the kind of experiment: Induction of apoptosis in human HeLa cells assessed as early apoptotic cells at 5 uM after 36 hrs by Annexin-V-FITC/propidium iodide staining based flow cytometry (reference value: 1.24%). In kind it is functional. The method, boiled down: as §1
Experiment [5] relates to HeLa. Kind of experiment: Induction of apoptosis in human HeLa cells assessed as early apoptotic cells at 2.5 uM after 24 hrs by Annexin-V-FITC/propidium iodide staining based flow cytometry (reference value: 2.98%). The experiment is classed as functional. Summed up:
as §1

Experiment [6] has as its system HeLa. As to the kind of experiment: Cell cycle arrest in human HeLa cells assessed as accumulation at S phase at 5 uM after 24 hrs by propidium iodide staining based flow cytometry (reference value: 18.16%). The experiment is classed as functional.
Experiment [7] concerns HeLa. Kind of experiment: Antiproliferative activity against human HeLa cells after 48 hrs by MTT assay. The experiment is classed as functional, cell-based. Background: Tetrazolium dyes change colour on reduction, which living cells bring about.
Experiment [8] concerns the target T1, Prostaglandin G/H synthase 2 (Homo sapiens, UniProt P35354).
T1 sequence (P35354 whole entry): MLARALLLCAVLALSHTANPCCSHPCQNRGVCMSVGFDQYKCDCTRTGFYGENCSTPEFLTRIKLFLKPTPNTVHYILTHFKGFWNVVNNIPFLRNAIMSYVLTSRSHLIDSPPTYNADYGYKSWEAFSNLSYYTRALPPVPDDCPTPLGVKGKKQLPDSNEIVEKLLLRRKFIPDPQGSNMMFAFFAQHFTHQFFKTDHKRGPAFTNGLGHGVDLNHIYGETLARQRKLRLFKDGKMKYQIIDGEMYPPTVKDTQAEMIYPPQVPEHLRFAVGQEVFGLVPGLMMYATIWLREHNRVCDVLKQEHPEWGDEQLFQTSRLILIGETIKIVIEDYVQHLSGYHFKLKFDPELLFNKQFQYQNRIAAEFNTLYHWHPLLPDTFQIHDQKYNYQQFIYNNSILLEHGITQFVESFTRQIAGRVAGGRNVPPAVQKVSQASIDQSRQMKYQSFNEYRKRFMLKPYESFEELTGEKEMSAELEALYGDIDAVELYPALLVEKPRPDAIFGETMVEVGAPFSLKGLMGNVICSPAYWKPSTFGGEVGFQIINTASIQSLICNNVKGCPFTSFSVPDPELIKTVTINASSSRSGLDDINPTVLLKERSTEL
Kind of experiment: Inhibition of COX2 (unknown origin) using arachidonic acid as substrate pretreated for 10 mins followed by substrate addition and measured after 2 mins by ELISA. (In general: ELISA stands for enzyme-linked immunosorbent assay.)

Experiment [9] has as its system HeLa. As to the kind of experiment: Induction of apoptosis in human HeLa cells assessed as necrotic cells at 2.5 uM after 24 hrs by Annexin-V-FITC/propidium iodide staining based flow cytometry (reference value: 0.242%). In kind it is functional. Summed up:
as §1

The subject of experiment [10] is HeLa. Kind of experiment: Cell cycle arrest in human HeLa cells assessed as accumulation at G2/M phase at 2.5 uM after 24 hrs by propidium iodide staining based flow cytometry (reference value: 21.45%). In kind it is functional.
Experiment [11] relates to HeLa. Kind of experiment: Induction of apoptosis in human HeLa cells assessed as live cells at 5 uM after 12 hrs by Annexin-V-FITC/propidium iodide staining based flow cytometry (reference value: 95.1%). The experiment is classed as functional. Summed up: as §1
The subject of experiment [12] is HeLa. As to the kind of experiment: Cell cycle arrest in human HeLa cells assessed as accumulation at G1 phase at 2.5 uM after 24 hrs by propidium iodide staining based flow cytometry (reference value: 55.51%). In kind it is functional.
Another experiment relates to B16-F10. Kind of experiment: Antiproliferative activity against mouse B16F10 cells after 48 hrs by MTT assay. The note with it: B16-F10, 48 h. The experiment is classed as functional, cell-based. Summed up:
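Cells kept in DMEM with 10% FBS, penicillin/streptomycin, 37 °C, 5% CO₂. Seeded at 5 × 10⁴ cells/well and allowed to adhere 12 h. Exposed to 0, 0.1, 1, 10 and 100 μM (final) for 48 h. Viability read by MTT reduction at OD 570 nm with 630 nm reference. IC50 reported as mean ± SD of three independent experiments.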

The test system of experiment [13] is HeLa. As to the kind of experiment: Induction of apoptosis in human HeLa cells assessed as live cells at 5 uM after 24 hrs by Annexin-V-FITC/propidium iodide staining based flow cytometry (reference value: 94.6 to 95.1%). The experiment is classed as functional. Summed up:
as §1

In experiment [14] the test system is HeLa. As to the kind of experiment: Induction of apoptosis in human HeLa cells assessed as early apoptotic cells at 1.25 uM after 24 hrs by Annexin-V-FITC/propidium iodide staining based flow cytometry (reference value: 2.98%). In kind it is functional. The method, boiled down: as §1
Experiment [15] relates to HeLa. Kind of experiment: Cell cycle arrest in human HeLa cells assessed as accumulation at G1 phase at 1.25 uM after 24 hrs by propidium iodide staining based flow cytometry (reference value: 55.51%). The experiment is classed as functional.
In experiment [16] the test system is HeLa. Kind of experiment: Cell cycle arrest in human HeLa cells assessed as accumulation at G2/M phase at 1.25 uM after 24 hrs by propidium iodide staining based flow cytometry (reference value: 21.45%). The experiment is classed as functional.
For experiment [17], the system named is HeLa. As to the kind of experiment: Induction of apoptosis in human HeLa cells assessed as necrotic cells at 5 uM after 12 hrs by Annexin-V-FITC/propidium iodide staining based flow cytometry (reference value: 1.12%). In kind it is functional. Summed up:
as §1

Experiment [18] relates to HeLa. As to the kind of experiment: Induction of apoptosis in human HeLa cells assessed as live cells at 1.25 uM after 24 hrs by Annexin-V-FITC/propidium iodide staining based flow cytometry (reference value: 94.6%). In kind it is functional. The method, boiled down:
as §1

The test system of experiment [19] is HeLa. As to the kind of experiment: Disruption of mitochondrial membrane potential in human HeLa cells assessed as intact mitochondrial membrane at 2.5 uM after 12 hrs by JC1 staining based flow cytometry (reference value: 99.2%). The experiment is classed as functional.
The subject of experiment [20] is HeLa. As to the kind of experiment: Induction of apoptosis in human HeLa cells assessed as early apoptotic cells at 10 uM after 24 hrs by Annexin-V-FITC/propidium iodide staining based flow cytometry (reference value: 2.98%). The experiment is classed as functional. Summed up: as §1
For experiment [21], the system named is HeLa. As to the kind of experiment: Disruption of mitochondrial membrane potential in human HeLa cells after 12 hrs by JC1 staining based flow cytometry. In kind it is functional, cell-based.
The test system of experiment [22] is HeLa. Kind of experiment: Induction of apoptosis in human HeLa cells assessed as early apoptotic cells at 5 uM after 12 hrs by Annexin-V-FITC/propidium iodide staining based flow cytometry (reference value: 1.24%). The experiment is classed as functional. The method, boiled down: as §1
Experiment [23] concerns HeLa. As to the kind of experiment: Cell cycle arrest in human HeLa cells assessed as accumulation at G1 phase at 10 uM after 24 hrs by propidium iodide staining based flow cytometry (reference value: 55.51%). In kind it is functional.

Usually pIC50 stands for the IC50 on a negative log10 scale, so that one unit is a factor of ten. For `COc1ccc(-c2cc(COC(=O)COc3cc(O)c4c(=O)cc(-c5ccccc5)oc4c3)nn2-c2ccc(C)cc2)cc1`, the Activity in the experiment with HeLa [1] is recorded as 8.28%; with HeLa [2] it was 3.1%; with HeLa [3], 7.07%; in the experiment with HeLa [4], 40.4%; with HeLa [5], 16.6%; in the experiment with HeLa [6], 15.67%. Besides, the Activity in the experiment on HeLa [9] is given as 0.332%; in the experiment on HeLa [10], 9.58%; with HeLa [11] it was 67.7%; in the experiment on HeLa [12], 67.88%; with HeLa [13], 43.7 - 57.3%; in the experiment with HeLa [14] it was 12.6%. In addition, the Activity in the experiment on HeLa [15] worked out at 62.63%; in the experiment with HeLa [16], 13.65%; with HeLa [17] it was 1.71%; in the experiment on HeLa [18], 83.2%; with HeLa [19], 93.4%; in the experiment with HeLa [20], 36.8%. The Activity result was “Dose-dependent effect” in the experiment on HeLa [21], 22.7% in the experiment on HeLa [22] and 76.02% in the experiment on HeLa [23]. The values for the pIC50 (in the experiment with HeLa [7]; in [8]; with B16-F10) were 5.95, 6.64 and 4.98, respectively.

(Values after ChEMBL document CHEMBL4229460, “Design and biological evaluation of novel hybrids of 1, 5-diarylpyrazole and Chrysin for selective COX-2 inhibition” (Bioorg Med Chem, 2018).)
